Laboratory results: ChEMBL document CHEMBL1687757, “Many chromosomal genes modulate MarA-mediated multidrug resistance in Escherichia coli” (2010)
In brackets after ≈: the same amount, converted by molar mass.

Test system: Escherichia coli
Test: Antibacterial activity against marA-overproducing Escherichia coli CR1000 harboring inactivated mhpT gene assessed as MarA-mediated multidrug resistance level by measuring fold change in MIC relative to MarA-deficient Escherichia coli CR2000
Type: functional
Details: not given
How it was run: (§1)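 Each inactivated gene was transferred into both the ΔmarR (CR1000) and the ΔmarRA (CR2000) BW25113 backgrounds. Each derivative was grown overnight in LB and tested by Etest on Mueller-Hinton plates, read after 20 h at 37°C, against cefoxitin, norfloxacin, chloramphenicol and minocycline. The MarA-mediated level compares the MIC in the ΔmarR derivative with the MIC in the matching ΔmarRA derivative.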

SMILES	Activity [%]
CCn1cc(C(=O)O)c(=O)c2cc(F)c(N3CCNCC3)cc21 [NORFLOXACIN]	91

Test system: Escherichia coli
Test: Antibacterial activity against MarA-deficient Escherichia coli CR2000 after 20 hrs by Etest method
Type: functional
Details: CR2000, 20 h
How it was run: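 Overnight LB-grown cultures (37°C, agitation) of the ΔmarRA strain (BW25113 background) tested on Mueller-Hinton plates with Etest strips per manufacturer's instructions. MIC read after 20 h at 37°C.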

SMILES	MIC [µg/mL]
CCn1cc(C(=O)O)c(=O)c2cc(F)c(N3CCNCC3)cc21 [NORFLOXACIN]	0.07 (≈ 0.219 µM)

Test system: Escherichia coli
Test: Ratio of MIC for marA-overproducing Escherichia coli CR1000 to MIC for MarA-deficient Escherichia coli CR2000
Type: functional
Details: not given
How it was run: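 MICs measured by Etest on Mueller-Hinton plates, read after 20 h at 37°C, for the ΔmarR strain (constitutive chromosomal marA overexpression) and the ΔmarRA strain (BW25113 background), both grown overnight in LB at 37°C. MarA-mediated MDR expressed as the ΔmarR/ΔmarRA MIC ratio.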

SMILES	Ratio
CCn1cc(C(=O)O)c(=O)c2cc(F)c(N3CCNCC3)cc21 [NORFLOXACIN]	3.1

Test system: Escherichia coli
Test: Antibacterial activity against marA-overproducing Escherichia coli CR1000 harboring inactivated nikD gene assessed as MarA-mediated multidrug resistance level by measuring fold change in MIC relative to MarA-deficient Escherichia coli CR2000
Type: functional
Details: not given
How it was run: as §1

SMILES	Activity [%]
CCn1cc(C(=O)O)c(=O)c2cc(F)c(N3CCNCC3)cc21 [NORFLOXACIN]	68

Test system: Escherichia coli
Test: Antibacterial activity against marA-overproducing Escherichia coli CR1000 harboring inactivated degP gene assessed as MarA-mediated multidrug resistance level by measuring fold change in MIC relative to MarA-deficient Escherichia coli CR2000
Type: functional
Details: not given
How it was run: as §1

SMILES	Activity [%]
CCn1cc(C(=O)O)c(=O)c2cc(F)c(N3CCNCC3)cc21 [NORFLOXACIN]	91

Test system: Escherichia coli
Test: Antibacterial activity against marA-overproducing Escherichia coli CR1000 harboring inactivated damX gene assessed as MarA-mediated multidrug resistance level by measuring fold decrease in MIC relative to MarA-deficient Escherichia coli CR2000
Type: functional
Set-up: scale not given: the % may be the effect or the level left
Details: not given
How it was run: as §1

SMILES	Activity [%]
CCn1cc(C(=O)O)c(=O)c2cc(F)c(N3CCNCC3)cc21 [NORFLOXACIN]	46

Test system: Escherichia coli
Test: Antibacterial activity against marA-overproducing Escherichia coli CR1000 harboring inactivated tolC gene assessed as MarA-mediated multidrug resistance level by measuring fold decrease in MIC relative to MarA-deficient Escherichia coli CR2000
Type: functional
Set-up: scale not given: the % may be the effect or the level left
Details: not given
How it was run: as §1

SMILES	Activity [%]
CCn1cc(C(=O)O)c(=O)c2cc(F)c(N3CCNCC3)cc21 [NORFLOXACIN]	0

Test system: Escherichia coli
Test: Antibacterial activity against marA-overproducing Escherichia coli CR1000 harboring inactivated crp gene assessed as MarA-mediated multidrug resistance level by measuring fold change in MIC relative to MarA-deficient Escherichia coli CR2000
Type: functional
Details: not given
How it was run: as §1

SMILES	Activity [%]
CCn1cc(C(=O)O)c(=O)c2cc(F)c(N3CCNCC3)cc21 [NORFLOXACIN]	33

Test system: Escherichia coli
Test: Antibacterial activity against marA-overproducing Escherichia coli CR1000 harboring inactivated yibLp gene assessed as MarA-mediated multidrug resistance level by measuring fold change in MIC relative to MarA-deficient Escherichia coli CR2000
Type: functional
Details: not given
How it was run: as §1

SMILES	Activity [%]
CCn1cc(C(=O)O)c(=O)c2cc(F)c(N3CCNCC3)cc21 [NORFLOXACIN]	68

Test system: Escherichia coli
Test: Antibacterial activity against marA-overproducing Escherichia coli CR1000 harboring inactivated yniDp gene assessed as MarA-mediated multidrug resistance level by measuring fold change in MIC relative to MarA-deficient Escherichia coli CR2000
Type: functional
Details: not given
How it was run: as §1

SMILES	Activity [%]
CCn1cc(C(=O)O)c(=O)c2cc(F)c(N3CCNCC3)cc21 [NORFLOXACIN]	77

Test system: Escherichia coli
Test: Antibacterial activity against marA-overproducing Escherichia coli CR1000 harboring inactivated acrA gene assessed as MarA-mediated multidrug resistance level by measuring fold decrease in MIC relative to MarA-deficient Escherichia coli CR2000
Type: functional
Set-up: scale not given: the % may be the effect or the level left
Details: not given
How it was run: as §1

SMILES	Activity [%]
CCn1cc(C(=O)O)c(=O)c2cc(F)c(N3CCNCC3)cc21 [NORFLOXACIN]	0

Test system: Escherichia coli
Test: Antibacterial activity against marA-overproducing Escherichia coli CR1000 harboring inactivated treC gene assessed as MarA-mediated multidrug resistance level by measuring fold change in MIC relative to MarA-deficient Escherichia coli CR2000
Type: functional
Details: not given
How it was run: as §1

SMILES	Activity [%]
CCn1cc(C(=O)O)c(=O)c2cc(F)c(N3CCNCC3)cc21 [NORFLOXACIN]	46

Test system: Escherichia coli
Test: Antibacterial activity against wild-type Escherichia coli BW25113 after 20 hrs by Etest method
Type: functional
Details: BW25113, 20 h
How it was run: (§2)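 MICs by Etest strips on Mueller-Hinton plates, following the manufacturer's specifications. Cells came from overnight liquid cultures in LB at 37°C with agitation. Plates were read after 20 h at 37°C. Antibiotics tested were cefoxitin, norfloxacin, chloramphenicol and minocycline.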

SMILES	MIC [µg/mL]
CCn1cc(C(=O)O)c(=O)c2cc(F)c(N3CCNCC3)cc21 [NORFLOXACIN]	0.09 (≈ 0.282 µM)

Test system: Escherichia coli
Test: Antibacterial activity against marA-overproducing Escherichia coli CR1000 harboring inactivated pcnB gene assessed as MarA-mediated multidrug resistance level by measuring fold decrease in MIC relative to MarA-deficient Escherichia coli CR2000
Type: functional
Set-up: scale not given: the % may be the effect or the level left
Details: not given
How it was run: as §1

SMILES	Activity [%]
CCn1cc(C(=O)O)c(=O)c2cc(F)c(N3CCNCC3)cc21 [NORFLOXACIN]	23

Test system: Escherichia coli
Test: Antibacterial activity against marA-overproducing Escherichia coli CR1000 harboring inactivated metV gene assessed as MarA-mediated multidrug resistance level by measuring fold change in MIC relative to MarA-deficient Escherichia coli CR2000
Type: functional
Details: not given
How it was run: as §1

SMILES	Activity [%]
CCn1cc(C(=O)O)c(=O)c2cc(F)c(N3CCNCC3)cc21 [NORFLOXACIN]	91

Test system: Escherichia coli
Test: Antibacterial activity against marA-overproducing Escherichia coli CR1000 harboring inactivated appA gene assessed as MarA-mediated multidrug resistance level by measuring fold change in MIC relative to MarA-deficient Escherichia coli CR2000
Type: functional
Details: not given
How it was run: as §1

SMILES	Activity [%]
CCn1cc(C(=O)O)c(=O)c2cc(F)c(N3CCNCC3)cc21 [NORFLOXACIN]	84

Test system: Escherichia coli
Test: Antibacterial activity against MarA-overexpressing Escherichia coli CR1000 after 20 hrs by Etest method
Type: functional
Details: CR1000, 20 h
How it was run: as §2

SMILES	MIC [µg/mL]
CCn1cc(C(=O)O)c(=O)c2cc(F)c(N3CCNCC3)cc21 [NORFLOXACIN]	0.21 (≈ 0.658 µM)

Test system: Escherichia coli
Test: Antibacterial activity against marA-overproducing Escherichia coli CR1000 harboring inactivated ynfE gene assessed as MarA-mediated multidrug resistance level by measuring fold change in MIC relative to MarA-deficient Escherichia coli CR2000
Type: functional
Details: not given
How it was run: as §1

SMILES	Activity [%]
CCn1cc(C(=O)O)c(=O)c2cc(F)c(N3CCNCC3)cc21 [NORFLOXACIN]	68

Test system: Escherichia coli
Test: Antibacterial activity against marA-overproducing Escherichia coli CR1000 harboring inactivated metL gene assessed as MarA-mediated multidrug resistance level by measuring fold change in MIC relative to MarA-deficient Escherichia coli CR2000
Type: functional
Details: not given
How it was run: as §1

SMILES	Activity [%]
CCn1cc(C(=O)O)c(=O)c2cc(F)c(N3CCNCC3)cc21 [NORFLOXACIN]	91

Test system: Escherichia coli
Test: Antibacterial activity against marA-overproducing Escherichia coli CR1000 harboring inactivated maoC gene assessed as MarA-mediated multidrug resistance level by measuring fold change in MIC relative to MarA-deficient Escherichia coli CR2000
Type: functional
Details: not given
How it was run: as §1

SMILES	Activity [%]
CCn1cc(C(=O)O)c(=O)c2cc(F)c(N3CCNCC3)cc21 [NORFLOXACIN]	61

Test system: Escherichia coli
Test: Antibacterial activity against marA-overproducing Escherichia coli CR1000 harboring inactivated cspGp gene assessed as MarA-mediated multidrug resistance level by measuring fold change in MIC relative to MarA-deficient Escherichia coli CR2000
Type: functional
Details: not given
How it was run: as §1

SMILES	Activity [%]
CCn1cc(C(=O)O)c(=O)c2cc(F)c(N3CCNCC3)cc21 [NORFLOXACIN]	91

Test system: Escherichia coli
Test: Antibacterial activity against marA-overproducing Escherichia coli CR1000 harboring inactivated hns gene assessed as MarA-mediated multidrug resistance level by measuring fold decrease in MIC relative to MarA-deficient Escherichia coli CR2000
Type: functional
Set-up: scale not given: the % may be the effect or the level left
Details: not given
How it was run: as §1

SMILES	Activity [%]
CCn1cc(C(=O)O)c(=O)c2cc(F)c(N3CCNCC3)cc21 [NORFLOXACIN]	23

Test system: Escherichia coli
Test: Antibacterial activity against marA-overproducing Escherichia coli CR1000 harboring inactivated ompR gene assessed as MarA-mediated multidrug resistance level by measuring fold change in MIC relative to MarA-deficient Escherichia coli CR2000
Type: functional
Details: not given
How it was run: as §1

SMILES	Activity [%]
CCn1cc(C(=O)O)c(=O)c2cc(F)c(N3CCNCC3)cc21 [NORFLOXACIN]	77

Test system: Escherichia coli
Test: Antibacterial activity against marA-overproducing Escherichia coli CR1000 harboring inactivated yfdG gene assessed as MarA-mediated multidrug resistance level by measuring fold change in MIC relative to MarA-deficient Escherichia coli CR2000
Type: functional
Details: not given
How it was run: as §1

SMILES	Activity [%]
CCn1cc(C(=O)O)c(=O)c2cc(F)c(N3CCNCC3)cc21 [NORFLOXACIN]	91

Test system: Escherichia coli
Test: Antibacterial activity against marA-overproducing Escherichia coli CR1000 harboring inactivated acrB gene assessed as MarA-mediated multidrug resistance level by measuring fold decrease in MIC relative to MarA-deficient Escherichia coli CR2000
Type: functional
Set-up: scale not given: the % may be the effect or the level left
Details: not given
How it was run: as §1

SMILES	Activity [%]
CCn1cc(C(=O)O)c(=O)c2cc(F)c(N3CCNCC3)cc21 [NORFLOXACIN]	9

Test system: Escherichia coli
Test: Antibacterial activity against marA-overproducing Escherichia coli CR1000 harboring inactivated cyaA gene assessed as MarA-mediated multidrug resistance level by measuring fold decrease in MIC relative to MarA-deficient Escherichia coli CR2000
Type: functional
Set-up: scale not given: the % may be the effect or the level left
Details: not given
How it was run: as §1

SMILES	Activity [%]
CCn1cc(C(=O)O)c(=O)c2cc(F)c(N3CCNCC3)cc21 [NORFLOXACIN]	41

Test system: Escherichia coli
Test: Antibacterial activity against marA-overproducing Escherichia coli CR1000 harboring inactivated recD gene assessed as MarA-mediated multidrug resistance level by measuring fold change in MIC relative to MarA-deficient Escherichia coli CR2000
Type: functional
Details: not given
How it was run: as §1

SMILES	Activity [%]
CCn1cc(C(=O)O)c(=O)c2cc(F)c(N3CCNCC3)cc21 [NORFLOXACIN]	77

Test system: Escherichia coli
Test: Antibacterial activity against marA-overproducing Escherichia coli CR1000 harboring inactivated alx gene assessed as MarA-mediated multidrug resistance level by measuring fold change in MIC relative to MarA-deficient Escherichia coli CR2000
Type: functional
Details: not given
How it was run: as §1

SMILES	Activity [%]
CCn1cc(C(=O)O)c(=O)c2cc(F)c(N3CCNCC3)cc21 [NORFLOXACIN]	68
